Published values collected from several papers.
Compare with care: the assays were run in different laboratories.
Target: Dual specificity protein kinase CLK3 (CLK3, Homo sapiens, UniProt P49761)

| SMILES | test | conditions | endpoint | result |
| --- | --- | --- | --- | --- |
| CCCCC(=O)Nc1ccc(-c2ccc3ncn(CCC)c(=O)c3c2)cn1 | binding, competition with immobilised ligand | 0.5 µM | remaining binding | 78% |
| CN1CCN(C(=O)c2ccc(NC(=O)Nc3ccc(N(C)c4ccnc(Nc5ccc(CS(C)(=O)=O)cc5)n4)cc3)cc2)CC1 | binding | 1 µM | remaining binding | 95% |
| C=CC(=O)N1CCC[C@@H](n2nc(-c3ccc(Oc4ccccc4)cc3)c3c(N)ncnc32)C1 | enzyme activity, inhibitor | 1 µM | inhibition | 23% |
| C1=C/COCc2cc(ccc2OCCN2CCCC2)Nc2nccc(n2)-c2cccc(c2)COC/1 | binding | 0.1 µM | remaining binding | 100% |
| C[C@H]1CC[C@H](n2c3cnccc3c3cnc(Nc4ccc5c(n4)CCN(C(=O)CO)C5)nc32)CC1 | cell-free assay | 1 µM | remaining signal | 100% |
| C=CC(=O)N1CCC([C@@H]2CCNc3c(C(N)=O)c(-c4ccc(Oc5ccccc5)cc4)nn32)CC1 | enzyme activity, inhibitor | 1 µM | inhibition | 16% |
| Cc1cc(O)c(-c2ccc([C@@H](C)CN(C)C)cc2)c2c1[nH]c(=O)c1sccc12 | enzyme activity, inhibitor | 0.1 µM | inhibition | -13.2% |
| CC(C)S(=O)(=O)c1ccc2nccc(Nc3ccc4sc(C5CCCC5)nc4c3)c2c1 | enzyme activity, inhibitor | 1 µM | activity vs control | 110% |
